The target in one experiment is Cathepsin B (Homo sapiens, UniProt P07858). In words: Inhibition of human liver cathepsin B. In short, it runs like this: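 Human liver enzyme at 0.56 ng/mL final in sodium acetate pH 5.5 buffer with 4 mM DTT, 0.01% Triton X-100, 0.5 mM EDTA. 20 min room-temperature preincubation with inhibitor, then Z-Arg-Arg-AMC (10 µM final). Quadruplicate. Sigmoidal IC50 fit.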

Experiment [1] addresses T1, Cathepsin B-like cysteine protease (Trypanosoma brucei, UniProt Q6R7Z5).
T1 sequence (Q6R7Z5 whole entry): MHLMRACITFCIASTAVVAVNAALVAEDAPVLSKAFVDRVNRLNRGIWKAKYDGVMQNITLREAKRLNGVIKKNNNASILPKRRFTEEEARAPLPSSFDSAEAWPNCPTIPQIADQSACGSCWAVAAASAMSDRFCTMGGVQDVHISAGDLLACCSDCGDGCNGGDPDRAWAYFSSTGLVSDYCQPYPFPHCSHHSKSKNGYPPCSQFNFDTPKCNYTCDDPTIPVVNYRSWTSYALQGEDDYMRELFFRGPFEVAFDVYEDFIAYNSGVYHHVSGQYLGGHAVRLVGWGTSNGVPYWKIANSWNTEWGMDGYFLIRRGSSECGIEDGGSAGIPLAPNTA
The experiment is described as follows: Inhibition of Trypanosoma brucei cathepsin B-like cysteine protease. In outline:
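Recombinant TbcatB zymogen expressed in Pichia pastoris, purified by HIC and anion exchange, titrated with CA074; 35 nM final. Inhibitor preincubated 20 min at room temperature, then Z-Phe-Arg-AMC (10 µM final). Initial rate from fluorescence (ex 350/em 460 nm) over 10 min. Triplicate. Sigmoidal IC50 fit.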

Another experiment has as its system Trypanosoma brucei. In words: Antitrypanosomal activity against Trypanosoma brucei. The experiment is classed as functional, organism-based. In short, it runs like this:
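Culture-adapted bloodstream T. brucei grown in HMI-9 with pen/strep, 10% heat-inactivated FBS and 10% Serum Plus at 37 °C, 5% CO2, diluted to 1 × 10^4 cells/mL. Inhibitor added from DMSO, 48 h at 37 °C, then 1 h room-temperature equilibration. Cell Titer Glo luminescence read after 8 min. Quadruplicate. IC50 by curve fitting. Values shift up to 10-fold with FBS lot.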

Another experiment has as its target Procathepsin L (Homo sapiens, UniProt P07711). In words: Inhibition of human liver cathepsin L. In short, it runs like this:
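Inhibitor preincubated 20 min at room temperature before Z-Phe-Arg-AMC (10 µM final). Initial rate from fluorescence (ex 350/em 460 nm) over 10 min. Quadruplicate. Sigmoidal IC50 fit.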

Chain of Procathepsin L (P07711 whole entry): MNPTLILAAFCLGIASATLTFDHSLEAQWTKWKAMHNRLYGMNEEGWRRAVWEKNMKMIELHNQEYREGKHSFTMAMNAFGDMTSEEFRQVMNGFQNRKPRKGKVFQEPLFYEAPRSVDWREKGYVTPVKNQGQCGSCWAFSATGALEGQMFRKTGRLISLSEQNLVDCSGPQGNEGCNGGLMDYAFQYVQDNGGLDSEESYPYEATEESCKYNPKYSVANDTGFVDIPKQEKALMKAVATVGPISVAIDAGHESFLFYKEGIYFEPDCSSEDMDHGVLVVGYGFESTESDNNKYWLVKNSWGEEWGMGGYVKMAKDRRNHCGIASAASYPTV

Turning to `N#Cc1nc(NCCc2ccccc2)c2ncn(Cc3ccccc3)c2n1`, the IC50 is > 30 µM on Cathepsin B, > 25 µM in experiment [1], 2.4 µM in the experiment on Trypanosoma brucei and > 30 µM on Procathepsin L.

In the case of `CC(Nc1nc(C#N)nc2c1ncn2Cc1ccccc1)c1ccccc1` (stereo not given), the IC50 at Cathepsin B was > 30 µM; in experiment [1], > 25 µM; with Trypanosoma brucei, 1.3 µM; on Procathepsin L, > 30 µM.

As to `COc1ccc(Cn2cnc3c(NCc4ccc(Cl)cc4)nc(C#N)nc32)cc1`, the IC50 against Cathepsin B was > 30 µM; in experiment [1], 23 µM; in the experiment on Trypanosoma brucei it was 0.27 µM; on Procathepsin L, > 30 µM.

In the case of `COc1ccc(Cn2cnc3c(NCc4ccccc4)nc(C#N)nc32)cc1`, the half-inhibitory concentration (IC50) against Cathepsin B is > 30 µM; in experiment [1] it was 11 µM; against Procathepsin L, 26.9 µM. Besides, a half-maximal effect in the experiment with Trypanosoma brucei (EC50) was put at 0.4 µM.

As for `CCCCn1cnc2c(NCc3ccc(Br)cc3)nc(C#N)nc21`, the half-inhibitory concentration (IC50) against Cathepsin B is > 30 µM; in experiment [1], 8.4 µM; with Trypanosoma brucei, 0.54 µM; against Procathepsin L it was 9.62 µM.

Consider `CCCCn1cnc2c(NCCc3ccccc3)nc(C#N)nc21`, for which the IC50 is > 30 µM against Cathepsin B, 16 µM in experiment [1], 1.5 µM in the experiment with Trypanosoma brucei and 17.1 µM against Procathepsin L.

On to `N#Cc1nc(NCCc2ccccc2)c2ncn(Cc3cccnc3)c2n1`, for which the IC50 against Cathepsin B was > 30 µM; in experiment [1] it was 10 µM; in the experiment on Trypanosoma brucei it was 4.4 µM; against Procathepsin L it was 17.1 µM.

`N#Cc1nc(NCc2ccc(Cl)cc2)c2ncn(CC3CCCCC3)c2n1`: the IC50 on Cathepsin B was > 30 µM; in experiment [1], > 25 µM; in the experiment with Trypanosoma brucei it was > 10 µM; on Procathepsin L, > 30 µM.

Turning to `N#Cc1nc(NCc2ccc(F)cc2)c2ncn(CCCCO)c2n1`, the IC50 is > 30 µM against Cathepsin B, 18 µM in experiment [1], 0.8 µM in the experiment on Trypanosoma brucei and 6.68 µM against Procathepsin L.

Take `COC(CCn1cnc2c(NCc3ccc(Cl)c(Cl)c3)nc(C#N)nc21)OC`: the IC50 at Cathepsin B was > 30 µM; in experiment [1] it was 3.4 µM; with Trypanosoma brucei, 0.22 µM; at Procathepsin L, 0.5 µM.

As to `CCC(C)CNc1nc(C#N)nc2c1ncn2Cc1ccccc1` (stereo not given), the IC50 against Cathepsin B is > 30 µM; in experiment [1], 5 µM; in the experiment on Trypanosoma brucei, 3.4 µM; against Procathepsin L, 5.83 µM.

For `CCCCn1cnc2c(NCc3ccc(F)cc3)nc(C#N)nc21`, the IC50 at Cathepsin B was > 30 µM; in experiment [1], 7.1 µM; in the experiment with Trypanosoma brucei it was 0.7 µM; against Procathepsin L, 6.84 µM.

Turning to `CCCCn1cnc2c(NC(C)c3ccccc3)nc(C#N)nc21` (stereo not given), the IC50 was > 30 µM on Cathepsin B, > 25 µM in experiment [1], 1.5 µM with Trypanosoma brucei and 9.4 µM on Procathepsin L.

Regarding `N#Cc1nc(NCc2ccc(Br)cc2)c2ncn(Cc3ccccc3)c2n1`, the IC50 is > 30 µM at Cathepsin B, > 25 µM in experiment [1], 1.1 µM with Trypanosoma brucei and 28.9 µM on Procathepsin L.

Regarding `COCOCCn1cnc2c(NCc3ccc(Cl)c(Cl)c3)nc(C#N)nc21`, the IC50 at Cathepsin B is > 30 µM; in experiment [1], 0.8 µM; in the experiment with Trypanosoma brucei it was 0.32 µM; against Procathepsin L it was 0.87 µM.

Usually IC50 stands for the concentration needed to halve the response being measured. The term EC50 denotes the concentration giving half of the maximal effect. Low readings indicate higher potency in that assay, high ones lower potency in that assay.

(Values after ChEMBL document CHEMBL1140721, “Development of potent purine-derived nitrile inhibitors of the trypanosomal protease TbcatB” (J Med Chem, 2008).)
